According to ChEMBL document CHEMBL1123026, “Preparation and antiarthritic and analgesic activity of 4,5-diaryl-2-(substituted thio)-1H-imidazoles and their sulfoxides and sulfones” (1985):

Tests used:
Format in all cases: functional
Mus musculus = experiment: Effective dose determined by mouse phenyl-p-benzoquinone writhing (PQW) assay after peroral administration; conditions: po
In short: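 Fasted (17-21 h) female white mice, 5-20 per double-blind test, dosed orally with compound suspended in 1% methylcellulose. 0.20 mL aqueous 0.01% phenyl-p-benzoquinone given i.p. 6 min before a 10-min observation for stretching/writhing. ED50 (dose protecting 50% of mice) calculated by the moving-average method.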

Rattus norvegicus [1] = experiment: Effective dose determined against rat adjuvant arthritis after peroral administration; conditions: po
In short: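 Male Lewis rats (130-150 g) given 0.1 mL Mycobacterium butyricum adjuvant (5 mg/mL in mineral oil) s.c. into the right hind paw; arthritis developed for 2 weeks. Groups of 10 matched for severity were dosed orally by gavage in PVA-acacia vehicle (10 mL/kg) for 7 days. Uninjected left paw volume was measured the day after the last dose. Percent decrease was calculated vs arthritic and nonarthritic controls. ED50 was read from a visually fitted semilog dose-response line.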

Rattus norvegicus [2] = experiment: Decrease in paw volume by the effect of compound at a dose of 100 mg/kg
In short: (§1)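 Male Lewis rats (130-150 g) got 0.1 mL adjuvant (heat-killed Mycobacterium butyricum, 5 mg/mL in mineral oil) subplantar in the right hind paw and were left 2 weeks. Groups of 10 matched for severity were dosed orally by gavage (PVA-acacia vehicle, 10 mL/kg) for 7 days. Uninjected left hind paw volume was read the next day. % decrease = (arthritic control − treated)/(arthritic − nonarthritic control) × 100; Student's t-test.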

Rattus norvegicus [3] = experiment: Decrease in paw volume by the effect of compound at a dose of 50 mg/kg; in short: as §1
Rattus norvegicus [4] = experiment: Decrease in paw volume was evaluated at dose 25 mg/kg; in short: as §1

COc1ccc(-c2nc(SC)[nH]c2-c2ccc(OC)cc2)cc1
ED50 (Mus musculus): > 135 mg/kg
ED50 (Rattus norvegicus [1]): 4.5 mg/kg

COc1ccc(-c2nc(S(=O)(=O)C(F)(F)C(F)F)[nH]c2-c2ccc(OC)cc2)cc1
ED50 (Rattus norvegicus [1]): 1.4 mg/kg

O=S(=O)(CCC(F)(F)F)c1nc(-c2ccccc2)c(-c2ccccc2)[nH]1
ED50 (Mus musculus): > 135 mg/kg
ED50 (Rattus norvegicus [1]): > 75 mg/kg

COc1ccc(-c2[nH]c(SC(F)(F)C(F)F)nc2-c2ccccc2)cc1
ED50 (Mus musculus): > 130 mg/kg
ED50 (Rattus norvegicus [1]): 30 mg/kg

FC(F)C(F)(F)Sc1nc(-c2ccc(Cl)cc2)c(-c2ccc(Cl)cc2)[nH]1
ED50 (Mus musculus): > 135 mg/kg
ED50 (Rattus norvegicus [1]): 0.33 mg/kg

O=S(=O)(c1nc(-c2ccccc2)c(-c2ccccc2)[nH]1)C(F)(F)C(F)F
ED50 (Rattus norvegicus [1]): 0.095 mg/kg

CSc1nc(-c2ccc(F)cc2)c(-c2ccc(F)cc2)[nH]1
ED50 (Mus musculus): > 130 mg/kg
ED50 (Rattus norvegicus [1]): 4 mg/kg

Fc1ccc(-c2[nH]c(SC(F)(F)C(F)F)nc2-c2ccc(Cl)cc2)cc1
ED50 (Mus musculus): > 130 mg/kg

Fc1ccc(-c2nc(SC(F)(F)C(F)F)[nH]c2-c2ccc(C(F)(F)F)cc2)cc1
ED50 (Mus musculus): > 130 mg/kg

FC(F)C(F)(F)Sc1nc(-c2ccc(C(F)(F)F)cc2)c(-c2ccccc2)[nH]1
ED50 (Mus musculus): > 130 mg/kg

Cc1ccc(-c2nc(SC(F)(F)C(F)F)[nH]c2-c2ccc(C)cc2)cc1
ED50 (Mus musculus): > 130 mg/kg
ED50 (Rattus norvegicus [1]): 27 mg/kg

COc1ccc(-c2nc([S+]([O-])CC(F)(F)F)[nH]c2-c2ccc(OC)cc2)cc1 (stereo not given)
ED50 (Rattus norvegicus [1]): 11 mg/kg

Cc1ccc(-c2[nH]c(S(C)(=O)=O)nc2-c2ccccc2)cc1
ED50 (Mus musculus): > 130 mg/kg
Decrease (Rattus norvegicus [2]): 45%

COc1ccc(-c2nc([S+](C)[O-])[nH]c2-c2ccc(OC)cc2)cc1 (stereo not given)
ED50 (Mus musculus): > 135 mg/kg
ED50 (Rattus norvegicus [1]): 6.5 mg/kg

CS(=O)(=O)c1nc(-c2ccc(Cl)cc2)c(-c2ccc(Cl)cc2)[nH]1
ED50 (Mus musculus): 3.7 mg/kg

CCCC[S+]([O-])c1nc(-c2ccccc2)c(-c2ccccc2)[nH]1 (stereo not given)
ED50 (Mus musculus): > 130 mg/kg
ED50 (Rattus norvegicus [1]): > 100 mg/kg

COc1ccc(-c2nc(SC[S+](C)[O-])[nH]c2-c2ccc(OC)cc2)cc1 (stereo not given)
ED50 (Rattus norvegicus [1]): 52 mg/kg

[O-][S+](CCC(F)(F)C(F)(F)F)c1nc(-c2ccccc2)c(-c2ccccc2)[nH]1 (stereo not given)
ED50 (Mus musculus): > 130 mg/kg
ED50 (Rattus norvegicus [1]): > 75 mg/kg

FC(Br)C(F)(F)Sc1nc(-c2ccccc2)c(-c2ccccc2)[nH]1 (stereo not given)
ED50 (Mus musculus): > 130 mg/kg
ED50 (Rattus norvegicus [1]): 11 mg/kg

CSCSc1nc(-c2ccccc2)c(-c2ccccc2)[nH]1
ED50 (Mus musculus): > 130 mg/kg
ED50 (Rattus norvegicus [1]): > 50 mg/kg

Fc1ccc(-c2nc(SC(F)F)[nH]c2-c2ccc(F)cc2)cc1
ED50 (Mus musculus): > 130 mg/kg

CCCS(=O)(=O)c1nc(-c2ccccc2)c(-c2ccccc2)[nH]1
ED50 (Mus musculus): > 130 mg/kg
Decrease (Rattus norvegicus [2]): 26%

FC(F)(F)Sc1nc(-c2ccc(Cl)c(Cl)c2)c(-c2ccccc2)[nH]1
ED50 (Mus musculus): > 130 mg/kg

C=CCS(=O)(=O)c1nc(-c2ccc(OC)cc2)c(-c2ccc(OC)cc2)[nH]1
ED50 (Mus musculus): > 130 mg/kg
ED50 (Rattus norvegicus [1]): 10 mg/kg

FC(F)Sc1nc(-c2ccccc2)c(-c2ccccc2)[nH]1
ED50 (Mus musculus): > 130 mg/kg
ED50 (Rattus norvegicus [1]): 27 mg/kg

FCC(F)(F)Sc1nc(-c2ccccc2)c(-c2ccccc2)[nH]1
ED50 (Mus musculus): > 135 mg/kg
ED50 (Rattus norvegicus [1]): 2 mg/kg

CS(=O)(=O)c1nc(-c2ccc(F)cc2)c(-c2ccc(C(F)(F)F)cc2)[nH]1
ED50 (Mus musculus): > 130 mg/kg

[O-][S+](CCC(F)(F)F)c1nc(-c2ccccc2)c(-c2ccccc2)[nH]1 (stereo not given)
ED50 (Mus musculus): > 130 mg/kg
ED50 (Rattus norvegicus [1]): > 75 mg/kg

CSc1nc(-c2ccc(F)cc2)c(-c2ccc(C(F)(F)F)cc2)[nH]1
ED50 (Mus musculus): > 130 mg/kg

C[S+]([O-])c1nc(-c2cccc(F)c2)c(-c2ccccc2)[nH]1 (stereo not given)
ED50 (Mus musculus): > 130 mg/kg
Decrease (Rattus norvegicus [2]): 67%

COc1ccc(-c2[nH]c(SC(F)(F)C(F)F)nc2-c2ccc(F)cc2)cc1
ED50 (Mus musculus): > 130 mg/kg

CS(=O)(=O)c1nc(-c2ccc(F)cc2)c(-c2ccc(F)cc2)[nH]1
ED50 (Mus musculus): > 130 mg/kg

CCS(=O)(=O)c1nc(-c2ccccc2)c(-c2ccccc2)[nH]1
ED50 (Mus musculus): > 135 mg/kg
Decrease (Rattus norvegicus [2]): 32%

FC(F)C(F)(F)Sc1nc(-c2ccc(Cl)cc2)c(-c2ccccc2)[nH]1
ED50 (Mus musculus): > 130 mg/kg

FC(F)(F)CSc1nc(-c2ccc(Cl)cc2)c(-c2ccc(Cl)cc2)[nH]1
ED50 (Mus musculus): > 130 mg/kg
ED50 (Rattus norvegicus [1]): 4 mg/kg

FC(F)(F)C(F)(F)CSc1nc(-c2ccccc2)c(-c2ccccc2)[nH]1
ED50 (Mus musculus): > 135 mg/kg

FC(F)C(F)(F)Sc1nc(-c2cccc(Cl)c2)c(-c2ccccc2)[nH]1
ED50 (Mus musculus): > 130 mg/kg

Fc1ccc(-c2nc(SC(F)(F)C(F)F)[nH]c2-c2ccccc2)cc1
ED50 (Mus musculus): > 130 mg/kg
ED50 (Rattus norvegicus [1]): 0.18 mg/kg

FC(F)C(F)(F)Sc1nc(-c2ccc(Cl)c(Cl)c2)c(-c2ccccc2)[nH]1
ED50 (Mus musculus): > 130 mg/kg

CCSc1nc(-c2ccccc2)c(-c2ccccc2)[nH]1
ED50 (Mus musculus): > 130 mg/kg
ED50 (Rattus norvegicus [1]): 100 mg/kg

CSc1nc(-c2ccc(Cl)cc2)c(-c2ccc(C(F)(F)F)cc2)[nH]1
ED50 (Mus musculus): > 130 mg/kg

CS(=O)(=O)c1nc(-c2ccc(Cl)cc2)c(-c2ccc(F)cc2)[nH]1
ED50 (Mus musculus): > 130 mg/kg

CCOc1ccc(-c2[nH]c(S(C)(=O)=O)nc2-c2ccccc2)cc1
ED50 (Mus musculus): > 130 mg/kg
Decrease (Rattus norvegicus [3]): 41%

COc1ccc(-c2[nH]c(SC)nc2-c2ccccc2)cc1
ED50 (Mus musculus): > 130 mg/kg
Decrease (Rattus norvegicus [4]): 35%

COc1ccc(-c2nc(SCC(F)(F)F)[nH]c2-c2ccc(OC)cc2)cc1
ED50 (Mus musculus): > 135 mg/kg
ED50 (Rattus norvegicus [1]): 35 mg/kg

COc1ccc(-c2nc(S(=O)(=O)C(C)C)[nH]c2-c2ccc(OC)cc2)cc1
ED50 (Mus musculus): > 130 mg/kg

CS(=O)(=O)c1nc(-c2ccc(Cl)cc2)c(-c2ccccc2)[nH]1
ED50 (Mus musculus): > 130 mg/kg

C[S+]([O-])c1nc(-c2ccc(F)cc2)c(-c2ccc(F)cc2)[nH]1 (stereo not given)
ED50 (Mus musculus): > 130 mg/kg

O=S(=O)(CCC(F)(F)C(F)(F)F)c1nc(-c2ccccc2)c(-c2ccccc2)[nH]1
ED50 (Mus musculus): > 130 mg/kg
ED50 (Rattus norvegicus [1]): > 75 mg/kg

CSc1nc(-c2cccc(F)c2)c(-c2ccccc2)[nH]1
ED50 (Mus musculus): > 130 mg/kg
ED50 (Rattus norvegicus [1]): 75 mg/kg

CSc1nc(-c2ccc(C)cc2)c(-c2ccc(C)cc2)[nH]1
ED50 (Mus musculus): > 130 mg/kg
Decrease (Rattus norvegicus [4]): 26%

COc1ccc(-c2[nH]c(S(=O)(=O)C(F)(F)C(F)F)nc2-c2ccccc2Cl)cc1
ED50 (Rattus norvegicus [1]): 6 mg/kg

[O-][S+](CC(F)(F)C(F)(F)F)c1nc(-c2ccccc2)c(-c2ccccc2)[nH]1 (stereo not given)
ED50 (Mus musculus): > 130 mg/kg
ED50 (Rattus norvegicus [1]): > 75 mg/kg

CSc1ccc(-c2[nH]c(SC(F)(F)C(F)F)nc2-c2ccc(F)cc2)cc1
ED50 (Mus musculus): > 108 mg/kg
ED50 (Rattus norvegicus [1]): 1.6 mg/kg

CS(=O)(=O)c1nc(-c2ccc(C(F)(F)F)cc2)c(-c2ccccc2)[nH]1
ED50 (Mus musculus): > 130 mg/kg
Decrease (Rattus norvegicus [3]): 32%

CS(=O)(=O)c1nc(-c2ccc(Cl)c(Cl)c2)c(-c2ccccc2)[nH]1
ED50 (Mus musculus): > 130 mg/kg
Decrease (Rattus norvegicus [3]): 59%

FC(F)C(F)(F)Sc1nc(-c2cccc(Cl)c2)c(-c2cccc(Cl)c2)[nH]1
ED50 (Mus musculus): > 130 mg/kg
ED50 (Rattus norvegicus [1]): 1.2 mg/kg

CS(=O)(=O)c1nc(-c2ccc(Cl)cc2)c(-c2ccc(C(F)(F)F)cc2)[nH]1
ED50 (Mus musculus): > 135 mg/kg

CSc1nc(-c2ccc(Cl)cc2)c(-c2ccc(F)cc2)[nH]1
ED50 (Mus musculus): > 130 mg/kg

Fc1ccc(-c2nc(SC(F)(F)C(F)F)[nH]c2-c2ccc(F)cc2)cc1
ED50 (Mus musculus): > 81 mg/kg
ED50 (Rattus norvegicus [1]): 0.05 mg/kg

CSc1nc(-c2ccc(Cl)cc2)c(-c2ccc(Cl)cc2)[nH]1
ED50 (Mus musculus): > 135 mg/kg
ED50 (Rattus norvegicus [1]): 4 mg/kg

CCCCSc1nc(-c2ccccc2)c(-c2ccccc2)[nH]1
ED50 (Mus musculus): > 130 mg/kg
ED50 (Rattus norvegicus [1]): > 75 mg/kg

COc1ccc(-c2nc(SCC(C)=O)[nH]c2-c2ccc(OC)cc2)cc1
ED50 (Rattus norvegicus [1]): 10 mg/kg

C[S+]([O-])c1nc(-c2ccc(Cl)c(Cl)c2)c(-c2ccccc2)[nH]1 (stereo not given)
ED50 (Mus musculus): > 130 mg/kg
Decrease (Rattus norvegicus [3]): 46%

CSc1nc(-c2ccc(Cl)c(Cl)c2)c(-c2ccccc2)[nH]1
ED50 (Mus musculus): > 130 mg/kg
Decrease (Rattus norvegicus [4]): 62%

CCCCS(=O)(=O)c1nc(-c2ccccc2)c(-c2ccccc2)[nH]1
ED50 (Mus musculus): > 130 mg/kg
ED50 (Rattus norvegicus [1]): > 100 mg/kg

Fc1cccc(-c2nc(SC(F)(F)C(F)F)[nH]c2-c2ccccc2)c1
ED50 (Mus musculus): > 130 mg/kg
ED50 (Rattus norvegicus [1]): 2.5 mg/kg

O=S(=O)(CC(F)(F)C(F)(F)F)c1nc(-c2ccccc2)c(-c2ccccc2)[nH]1
ED50 (Mus musculus): > 130 mg/kg
ED50 (Rattus norvegicus [1]): > 100 mg/kg

Cl.Nc1ccc(-c2[nH]c(S(=O)(=O)C(F)(F)C(F)F)nc2-c2ccc(F)cc2)cc1
ED50 (Rattus norvegicus [1]): > 3 mg/kg
